WT yeast gro inh: growth inhibition of WT strain, primary screen, mitochondrial fusion inhibitor project, WT and mutant strains, chemical genetic; inhibition, % at 10 µM; AID 1362, 2008; mitochondrial fusion phenotypic screen; 190,000 compounds, 2.1% hits; in the data active = inhibition above about 58%; tested in S. cerevisiae
Yeast life ext: compounds extending yeast replicative lifespan, primary screen, S. cerevisiae, OD615; S. cerevisiae growth with nicotinamide; deaD strain in restrictive glucose medium; inhibition of the nicotinamide effect, % at 10 µM; 130,000 compounds, 0.68% hits; AID 775, 2007;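 active = inhibition above a set limit, placed 3 SD over the median of all compounds, cut at about 26% in these data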
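Assay system: engineered S. cerevisiae DeaD replicative-lifespan strain, galactose-grown log-phase cells; Buffer or medium: CSMM-D glucose medium, restrictive; Probe or stimulus: nicotinamide 1.5 mM; Compound: single dose 10 µM compound, 0.25% DMSO; Schedule: 4 h preincubation then 48 h treatment at 30 °C; Technique: OD615 measurement.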
Yeast growth inh: growth inhibitors of yeast BB579 in restrictive medium, primary screen, yeast lifespan-shortening project, S. cerevisiae | OD615, 48 h | inhibition, % at 10 µM | 140,000 compounds, 0.51% hits;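 active = inhibition above a set limit, 3 SD over the mean compound inhibition, cut at about 44% in these data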
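Material: Saccharomyces cerevisiae DeaD strain BB579, replicative lifespan model yeast; buffer or medium: CSMM-D restrictive synthetic medium containing dextrose (glucose); compound: 10 µM single dose, DMSO 0.25%; timing: 48 h compound exposure at 30 °C after 4 h preincubation; signal: turbidity as optical density at 615 nm; benchmarks: positive control amphotericin B 10 µg/mL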
RAM inhibit: inhibitors of the yeast RAM network, primary screen, dse1pr::URA3 reporter, 5-FOA selection; S. cerevisiae dse1pr::URA3 reporter, 5-FOA growth OD615, 2 d; analog-sensitive cbk1-as2 kinase mutant strain; inhibition, % at 50 µM; 190,000 compounds, 1.8% hits; AID 868, 2007;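 active = inhibition above a set limit, 3 SD over mean compound inhibition, cut at about 8.4% in these data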;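 also: inhibition rescues growth on 5-FOA so higher OD means more RAM inhibition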
Numbers stand for hits; – = inactive; · = not tested or not shown. An excerpt weighted towards active compounds, which were near 4.3% of everything screened.

SMILES	WT yeast gro inh	Yeast life ext	Yeast growth inh	RAM inhibit
Cc1ccc2nc(-c3cccc(NS(C)(=O)=O)c3)cc(-c3ccccc3)c2c1	94	–	–	–
Cc1cc(C)cc(-n2c(SCC(=O)NCc3ccco3)nc3ccccc3c2=O)c1	–	56.4	–	–
COc1ccc(CNC(=O)C(c2ccncc2)N(C(=O)Cc2cccs2)c2ccccc2)cc1 (centres undefined)	–	–	–	–
COc1ccc(C)cc1S(=O)(=O)NCCC1=CCCCC1	–	–	–	–
COc1cccc(C2CC(C(F)(F)F)n3nc(C(=O)Nc4c(C)n(C)n(-c5ccccc5)c4=O)cc3N2)c1 (centres undefined)	–	·	·	–
Cc1cc(C(=O)Nc2cccc3cccnc23)ccc1[N+](=O)[O-]	–	·	·	–
COC(=O)c1ccccc1NC(=O)NCc1c(C)nn(C)c1C	–	·	·	–
COc1ccc(/C(O)=C/c2nc3ccccc3n(-c3ccccc3)c2=O)cc1	·	–	–	–
COc1ccc(CC(=O)Nc2ccc(S(=O)(=O)NC(C)C)cc2)cc1	–	–	–	–
COc1ccc(CCNC(=O)c2ccc(CNS(=O)(=O)c3cc(C)ccc3C)cc2)cc1OC	–	–	–	–
c1ccc(Nc2nc(N3CCCCC3)nc(N3CCCCC3)n2)cc1	–	–	–	–
O=C1/C(=N/n2cnnc2)c2ccccc2N1Cc1ccccc1	–	39	–	–
Cc1ccc(Nc2ccc(-n3ccnc3)nn2)cc1C	68.6	–	–	–
CCn1nc(C)c(NC(=O)Nc2cccc(Cl)c2Cl)c1C	–	·	·	–
OCCN1CCN(CCCN2c3ccccc3Sc3ccc(C(F)(F)F)cc32)CC1	–	–	–	–
O=C(Nc1nc(-c2ccccn2)cs1)c1ccco1	–	·	·	–
O=C(Nn1c(-c2ccccc2)nc2ccccc2c1=O)C1CCC1	70	–	–	–
CCOc1ccc(NC(=O)CCCn2c(=S)[nH]c3ccsc3c2=O)cc1	–	·	·	–
Cc1ccc(S(=O)(=O)CCC(=O)NCc2ccco2)cc1	–	–	–	–
Cc1[nH]c2ccccc2c1C(=O)C(=O)N1CCN(C(=O)c2ccco2)CC1	–	·	·	–
CC(=O)Nc1ccccc1/C=C/c1ccc2c(C)ccc(O)c2n1	–	–	–	–
S=C(c1cn(Cc2ccc(Br)cc2)c2ccccc12)N1CCOCC1	–	–	–	–
O=C(CCSc1ccc(Cl)cc1)c1cccs1	–	–	–	–
COc1nc(N2CCCC2)nc(-n2nnc(C(C)=O)c2C)n1	–	·	·	–
CCNc1c(N)c(=O)oc2ccccc12	–	–	–	–
SMILES	WT yeast gro inh	Yeast life ext	Yeast growth inh	RAM inhibit
N#CCOC(=O)c1c2c(nc3ccccc13)CCC2	–	·	·	–
C[N+]1(CC(=O)Nc2ccc(F)cc2)CCN(C(=O)c2ccco2)CC1	67	–	–	–
CCC(C(=O)NC1CCCC1)N(C(=O)Cn1nnc(-c2ccc(C)o2)n1)c1cnc2ccccc2c1 (centres undefined)	–	–	–	–
CCCN(Cc1ccccc1)C(=S)Nc1ccc(F)cc1	–	·	·	–
CCOC(=O)CC(=O)CSc1nc(-c2cccnc2)cc(C)c1C#N	60	–	–	–
Cc1ccccc1OCC(=O)Nc1ccccc1N1CCC(C)CC1	65	·	·	–
Cc1cc2ccccc2c(=O)[nH]1	–	–	–	–
COc1cc(C2Nc3cccc4cccc(c34)N2)ccc1OC(C)=O	–	–	–	–
O=C(C1CCCO1)N1CCN(C(=S)Nc2ccc(Cl)cc2)CC1 (centres undefined)	–	–	–	–
COc1ccc(/C=C/c2nc(-c3ccccc3O)n[nH]2)cc1	–	–	–	8.8
NC(=O)C1CC(=O)N(c2ccc(OCc3ccccc3Cl)cc2)C1 (centres undefined)	–	·	·	–
CN=c1scc(C)n1/N=C/c1ccc(O)cc1	–	–	–	–
COc1ccc(CN2CCN(C(=O)C3CCC(CNS(=O)(=O)c4ccccc4)CC3)CC2)c(OC)c1OC (centres undefined)	–	·	·	–
O=C1C=C(Nc2ccccc2)C(=O)c2ccccc21	64.0	·	·	–
CN1CCN(C(=O)CSc2ccc(C(F)(F)F)cc2[N+](=O)[O-])CC1	–	30	–	–
C/C(=N\N=C(/N)SC1CC(=O)N(c2ccc(Cl)cc2)C1=O)c1cccs1 (centres undefined)	60	–	–	–
Cc1ccc(CC2SC(=Nc3ccccc3)N(c3ccccc3)C2=O)cc1 (centres undefined)	61	–	–	–
CC1=CN2C(=N)/C(=C/c3ccco3)C(=O)N=C2S1	–	–	–	–
Cc1cc(N2CCCCC2)n2ncc(-c3ccccc3)c2n1	–	–	–	–
Fc1ccccc1NC(=S)NN(Cc1ccccc1)c1ccccc1	–	–	–	–
COc1ncccc1-c1nnn(-c2ccc(C)cc2)n1	–	·	·	–
CNC(=S)N(CCc1c(C)[nH]c2ccc(C)cc12)Cc1cccs1	65	·	·	–
Cc1ccc(C)c(N2CCN(CCCNC(=O)Cn3cccc3C(=O)c3ccccc3C)CC2)c1	80	·	·	–
Cc1ccc(O)c(C(=O)c2cnc3c(c2)COc2ccc(C)cc2-3)c1	–	·	–	8.7
CCOC(=O)c1c(NC(=O)CSc2ccccc2C(=O)O)sc(C)c1C	–	·	·	–
SMILES	WT yeast gro inh	Yeast life ext	Yeast growth inh	RAM inhibit
N#C/C(=C\Nc1ccccc1O)c1nc2ccccc2o1	63.3	–	–	–
CCc1ccc(NC(=O)CO/N=C(\C)c2cc3ccccc3o2)cc1	–	–	–	8.4
COc1ccc(C(=O)NC(CC(=O)O)c2cc([N+](=O)[O-])ccc2Cl)c(SC)c1 (centres undefined)	–	·	·	–
O=C(O)C(Cc1ccccc1)N1C(=O)c2ccccc2C1=O (centres undefined)	–	–	–	–
COc1ccc(C2CC23N=C(c2ccccc2)OC3=O)cc1 (centres undefined)	–	45	–	–
C=CCn1c(SCC(=O)NC)nc2sc3c(c2c1=O)CCC3	–	–	–	–
CCCOc1ccccc1NC(=O)Nc1ccccc1Cl	–	·	·	–
Cc1cc(S(=O)(=O)NCc2ccccc2)ccc1OCC(=O)Nc1cccc([N+](=O)[O-])c1	–	–	–	11
COc1cc(CCC(O)CC(=O)CCc2ccccc2)ccc1O (centres undefined)	–	·	·	–
CC(C)(C)C1CCc2c(sc(NC(=O)CSc3ncn[nH]3)c2C#N)C1 (centres undefined)	93.1	·	–	–
CN1CCN(c2ccc(-c3ccnn3C(=O)Nc3cccc(C(F)(F)F)c3)cc2)CC1	68	·	·	–
O=C(CCSc1nc(-c2ccco2)cc(C(F)(F)F)n1)NCCc1ccccc1	–	–	–	9.9
Cc1ccc2c(c1)-c1ncc(C(=O)c3cc(Br)ccc3O)cc1CO2	–	·	·	–
Cc1cccc(NC(=O)N(Cc2nc3ccccc3c(=O)[nH]2)C2CCCC2)c1	78	–	–	–
CC(C)c1ccc(-c2cc(C(=O)N3N=C(C(F)F)CC3(O)C(F)F)c3ccccc3n2)cc1 (centres undefined)	87	–	–	–
COc1cc(/C=C/C(=O)OCC(=O)c2c[nH]c3ccccc23)ccc1OC(F)F	–	–	–	–
O=C(CSc1nnc2scc(-c3ccc(Cl)cc3)n12)NCc1ccc2c(c1)OCO2	–	–	–	–
Cc1ccc(-n2c(O)c(C=Nc3ccc4c(c3)OCO4)c3ccccc3c2=O)cc1C	–	–	–	10

Assay outcomes deposited in PubChem BioAssay by SRMLSC.
